GSTO1 counter: blocks human GSTO1 in RBBP9 counter-screen; inhibition, % at 5.96 µM; recombinant GSTO1, activity-based probe fluorescence polarization; actives 1.1% (n = 300,000); AID 1974;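 active means inhibition above the campaign mean inhibition plus 3 SD, cut at about 35% in these data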;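 further: 0% = GSTO1-1 with DMSO and 100% = wells lacking GSTO1-1 enzyme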
Target sequence (P78417 whole entry, looked up): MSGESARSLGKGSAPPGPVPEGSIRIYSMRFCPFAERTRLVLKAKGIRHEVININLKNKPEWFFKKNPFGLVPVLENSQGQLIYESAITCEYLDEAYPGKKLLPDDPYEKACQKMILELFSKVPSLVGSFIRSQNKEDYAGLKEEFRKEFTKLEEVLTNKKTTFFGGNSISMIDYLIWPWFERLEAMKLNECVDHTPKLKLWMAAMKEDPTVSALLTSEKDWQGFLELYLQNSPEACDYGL
PAD4 FP inh: PAD4 (human) enzyme inhibition; actives 0.41% (n = 330,000); Q9UM07; inhibition, % at 6.36 µM; recombinant PAD4, RCA probe fluorescence polarization;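 active means percent inhibition above a cutoff equal to the mean of all tested compounds plus 3 SD, cut at about 15% in these data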;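 further: 0% = PAD4 with RCA probe and DMSO and 100% = probe without PAD4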
PRMT1 FP inh: PRMT1 (human) inhibition, primary screen. AID 652257. actives 1.3% (n = 370,000). recombinant PRMT1, activity-based probe fluorescence polarization. inhibition, % at 2.79 µM;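 active means inhibition above about 21% made by adding two undisclosed values, limit read from the data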
TDP2 absorb: TDP2 (human) inhibition, absorbance primary screen; O95551; recombinant TDP2, T5PNP hydrolysis, p-nitrophenol absorbance 415 nm; inhibition, % at 12.8 µM; actives 0.34% (n = 370,000);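 active means inhibition above the mean of all tested compounds plus 3 SD, set per campaign, cut at about 25% in these data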;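 further: 0% = DMSO with enzyme and 100% = buffer with substrate but no TDP2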
Target sequence (O95551 whole entry, looked up): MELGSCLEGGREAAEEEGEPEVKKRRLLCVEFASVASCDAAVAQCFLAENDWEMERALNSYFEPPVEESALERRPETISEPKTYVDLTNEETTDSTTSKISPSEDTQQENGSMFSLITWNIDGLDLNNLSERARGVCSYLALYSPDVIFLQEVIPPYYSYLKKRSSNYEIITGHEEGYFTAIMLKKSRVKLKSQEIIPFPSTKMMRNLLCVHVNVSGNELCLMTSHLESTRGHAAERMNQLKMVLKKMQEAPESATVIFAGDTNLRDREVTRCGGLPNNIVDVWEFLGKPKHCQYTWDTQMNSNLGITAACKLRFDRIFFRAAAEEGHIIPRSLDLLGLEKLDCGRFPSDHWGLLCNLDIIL
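System: recombinant human TDP2 / Amount: 120 nM TDP2 per well / Also added: 5 mM T5PNP chromogenic substrate / Doses: 12.8 µM single point, 1% DMSO / Incubation: 2 h at 37 °C / Detection: p-Nitrophenol epi absorbance / Evaluation: % inhibition relative to enzyme-containing and enzyme-free wells / Repeats: singlicate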
Apaf-1 inh: blocks human Apaf-1 apoptosome activity. inhibition, % at 20 µM. AID 489030. O14727. reconstituted apoptosome caspase-3 activity, DEVD-Rh110 fluorescence. actives 0.71% (n = 330,000); active means inhibition of at least 40% at 20 µM;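 further: plate controls were DMSO wells for no effect and DEVD-CHO caspase inhibitor wells for full effect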
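Material: reconstituted apoptosome with Apaf-1, cytochrome c, caspase-9, procaspase-3, dATP / Buffer or medium: pH 7.5 Hepes buffer with CHAPS, BSA, DTT / Also added: cytochrome c with DEVD-Rh110 / Schedule: compound with Apaf-1, dATP, procaspase-3 30 min, then 50 min reaction, room temperature / Technique: rhodamine 110 fluorescence at Ex 480/Em 540 nm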
PRMT1 confirm: confirmation of human PRMT1 inhibitors; actives 42% (n = 3,300); inhibition, % at 2.79 µM; AID 687036; shares compounds with PRMT1 FP inh; recombinant His-PRMT1, activity-based probe fluorescence polarization;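 active means mean inhibition across replicates above the hit cutoff derived for the earlier primary screen, cut at about 22% in these data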
Numbers without * were called inactive. Most compounds without a hit are left out; they make up all but 2.6% or so of the library.

Screening O=C1CC(=O)N(CCNc2ncc(C(F)(F)F)cc2Cl)C(=O)N1 returned GSTO1 counter -10, PAD4 FP inh -5, PRMT1 FP inh 7, TDP2 absorb 3 and Apaf-1 inh 11.
For CC(=O)c1ccc(NC(=O)/C(=C\c2ccco2)NC(=O)c2ccco2)cc1 the results were GSTO1 counter -4, PAD4 FP inh -8, PRMT1 FP inh 20, TDP2 absorb 18 and Apaf-1 inh 4.
Screening Cc1ccc(-c2csc(NC(=O)Cc3ccc(F)cc3)n2)o1 returned GSTO1 counter 7, PAD4 FP inh -2, PRMT1 FP inh 41*, TDP2 absorb 15, Apaf-1 inh -2 and PRMT1 confirm 43*.
Screening COc1ccccc1N1C(=O)C(Cl)=C(Nc2ccccc2O)C1=O returned PRMT1 FP inh 40*, TDP2 absorb 0 and PRMT1 confirm 26*.
Screening O=S(c1ccccc1O)S(=O)c1ccccc1O (centres undefined) returned PRMT1 FP inh 88*, TDP2 absorb 6 and PRMT1 confirm 95*.
Screening COc1ccc(OC)c(S(=O)(=O)N2CCC(c3cn4ccccc4n3)CC2)c1 returned PRMT1 FP inh 0 and TDP2 absorb 4.
For O=C(O)/C(=C\c1ccc(-c2ccc(F)cc2)o1)c1ccccc1 the results were PRMT1 FP inh 28*, TDP2 absorb 4 and PRMT1 confirm 16.
Screening Cc1ccc(S(=O)(=O)c2c(N)n(Cc3ccco3)c3nc4ccccc4nc23)cc1C returned GSTO1 counter -7, PAD4 FP inh -34, PRMT1 FP inh 28*, TDP2 absorb -8, Apaf-1 inh 15 and PRMT1 confirm 6.
For NC(=O)c1oc2ccccc2c1NC(=O)C1CCCCC1 the results were GSTO1 counter 5, PAD4 FP inh 1, PRMT1 FP inh 2, TDP2 absorb -13 and Apaf-1 inh -3.
`CCn1c(=O)c2cc(C(=O)N(C)c3ccc(OC)cc3OC)sc2c2ccccc21` gave GSTO1 counter -11, PAD4 FP inh -1, PRMT1 FP inh 4, TDP2 absorb 2 and Apaf-1 inh 19.
For COc1ccc(-c2noc(C3CCCN(C(=O)Nc4ccc5c(c4)OCO5)C3)n2)cc1 (centres undefined) the results were PRMT1 FP inh -1 and TDP2 absorb 2.
O=C(N[C@H]1CCC(=O)N([C@H](CSc2ccc(Br)cc2)Cc2ccccc2)CC1)OCc1ccccc1 was read as PAD4 FP inh -1, PRMT1 FP inh -2, TDP2 absorb -13 and Apaf-1 inh 32.
O=C(CCC(=O)OCC(=O)c1ccc(C(F)(F)F)cc1)OCC(=O)c1ccc(C(F)(F)F)cc1 was read as GSTO1 counter 4, PAD4 FP inh 1, PRMT1 FP inh -2, TDP2 absorb 17 and Apaf-1 inh -17.
Screening CN(C)/C=C1/Sc2ccccc2C1=O returned GSTO1 counter 17, PAD4 FP inh 7, PRMT1 FP inh 57*, TDP2 absorb -1, Apaf-1 inh 4 and PRMT1 confirm 29*.
For COc1ccc(C2CC(=O)C(c3ccccc3)=CN2Cc2ccccc2)cc1 (centres undefined) the results were PRMT1 FP inh -3 and TDP2 absorb 1.
`CC(=O)Nc1cc(-c2ccccc2N(C)C)cn2c(-c3ccc(S(C)(=O)=O)cc3)cnc12` gave PRMT1 FP inh 107*, TDP2 absorb 5 and PRMT1 confirm 20.
`N#CC1C(=O)c2ccccc2C1c1ccccc1` (centres undefined) gave PRMT1 FP inh 45*, TDP2 absorb 2 and PRMT1 confirm 14.
`Cc1ccc(N)cc1O` gave PAD4 FP inh -12, PRMT1 FP inh 39*, TDP2 absorb -15, Apaf-1 inh 1 and PRMT1 confirm 0.
CCc1ccccc1NC(=O)C1C2C=CC(O2)C1C(=O)O (centres undefined) was read as GSTO1 counter 5, PAD4 FP inh -2, PRMT1 FP inh 7, TDP2 absorb -8 and Apaf-1 inh -1.
Cc1ccc2nc(-c3ccco3)c(Cc3ccsc3)n2c1 was read as PRMT1 FP inh 35*, TDP2 absorb 4 and PRMT1 confirm 27*.
For CC(=O)c1ccc(S(=O)(=O)NCC(=O)NC(c2nc3ccccc3[nH]2)C(C)C)cc1 (centres undefined) the results were PAD4 FP inh 3, PRMT1 FP inh 34*, TDP2 absorb -14, Apaf-1 inh -5 and PRMT1 confirm 38*.
`CC(C)N(Cc1cn(Cc2ccccc2)nn1)S(=O)(=O)c1ccccc1Br` gave PRMT1 FP inh 2 and TDP2 absorb 5.
`COc1ccc(C=C2C(=O)OC(C)(C)OC2=O)cc1OC` gave GSTO1 counter 4, PAD4 FP inh -7, PRMT1 FP inh 6, TDP2 absorb 7 and Apaf-1 inh 5.
`CCOC(=O)N1CCC(N2CCCC(CO)(Cc3cccc(Cl)c3)C2)CC1` (centres undefined) gave GSTO1 counter 1, PAD4 FP inh 0, PRMT1 FP inh 1, TDP2 absorb 4 and Apaf-1 inh 5.
CC1=C(C(=O)Nc2ccccc2)C(c2ccc(O)cc2)N2C(=O)CSC2=N1 (centres undefined) was read as GSTO1 counter 9, PAD4 FP inh -13, PRMT1 FP inh 26*, TDP2 absorb 0, Apaf-1 inh 2 and PRMT1 confirm 29*.
For CCOc1ccc(Cl)cc1S(=O)(=O)N1CCC(C(=O)N2CCCC2)CC1 the results were GSTO1 counter -1, PAD4 FP inh 3, PRMT1 FP inh -1, TDP2 absorb -3 and Apaf-1 inh -8.
Screening O=C(Nc1cccc(Cl)c1)c1ccc2ncsc2c1 returned GSTO1 counter -4, PAD4 FP inh 5, PRMT1 FP inh 32*, TDP2 absorb -21, Apaf-1 inh 6 and PRMT1 confirm -2.
Screening CC(=O)Nc1ccc2c(c1)C(=O)c1ccccc1C2=O returned GSTO1 counter 4, PAD4 FP inh 2, PRMT1 FP inh 1, TDP2 absorb 4 and Apaf-1 inh 2.
For O=C(CSc1nnc(-c2ccncc2)n1-c1ccccc1)Nc1ccc2c(c1)OCCO2 the results were PRMT1 FP inh 6 and TDP2 absorb -1.
For CCOC(=O)c1c(N)sc(N)c1C(=O)OCC the results were GSTO1 counter 5, PAD4 FP inh -4, PRMT1 FP inh 31*, TDP2 absorb -14, Apaf-1 inh 3 and PRMT1 confirm 56*.

Source: PubChem
